The values below come from ChEMBL document CHEMBL4265995, “Chaetolines A and B, Pyrano[3,2- f]isoquinoline Alkaloids from Cultivation of Chaetomium sp. in the Presence of Autoclaved Pseudomonas aeruginosa” (2018).

What all share (type): functional
The subject of one assay is Escherichia coli. Nature of the assay: Antibacterial activity against Escherichia coli ATCC 25922 after 24 hrs by CLSI method. Particulars: ATCC 25922, 24 h. Summed up:
(§1)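 Broth microdilution in 96-well plates, using a medium of 1.75% w/v acid digest of casein and 0.15% w/v starch. Compounds came from a 10 mg/mL DMSO stock. Serial 2-fold dilutions started at 64 μg/mL, with DMSO diluted along with the compounds (0.64% final at the top concentration). Plates were incubated 24 h at 37 °C and read by visual inspection. Moxifloxacin and rifampicin were the positive controls.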

The subject of assay [1] is Staphylococcus aureus. In words: Antibacterial activity against Staphylococcus aureus ATCC 29213 after 24 hrs by CLSI method. Particulars: ATCC 29213, 24 h. Summed up: as §1
The test system of assay [2] is Staphylococcus aureus. Nature of the assay: Antibacterial activity against Staphylococcus aureus ATCC 700699 after 24 hrs by CLSI method. Particulars: ATCC 700699, 24 h. Summed up:
as §1

The next assay deals with L5178Y. Nature of the assay: Cytotoxicity against mouse L5178Y cells by MTT assay. Summed up: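 MTT viability assay on L5178Y mouse lymphoma cells, compared with untreated controls. Negative controls were media containing 0.1% ethylene glycol monomethyl ether/DMSO. Three independent experiments, each in triplicate.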
(In general: Tetrazolium dyes change colour on reduction, which living cells bring about.)

Assay [3] has as its system Acinetobacter baumannii. Nature of the assay: Antibacterial activity against Acinetobacter baumannii BAA747 after 24 hrs by CLSI method. The note with it: BAA747, 24 h. An outline of the steps:
as §1

The next assay deals with Klebsiella pneumoniae. Nature of the assay: Antibacterial activity against Klebsiella pneumoniae ATCC 13883 after 24 hrs by CLSI method. Particulars: ATCC 13883, 24 h. Summed up: as §1
The subject of another assay is Pseudomonas aeruginosa. Nature of the assay: Antibacterial activity against Pseudomonas aeruginosa ATCC 27853 after 24 hrs by CLSI method. The note with it: ATCC 27853, 24 h. Summed up: as §1
For assay [4], the system named is Acinetobacter baumannii. Nature of the assay: Antibacterial activity against Acinetobacter baumannii BAA1605 after 24 hrs by CLSI method. Particulars: BAA1605, 24 h. An outline of the steps: as §1

SMILES strings stand for the structures. A value given as a limit tells only on which side of the number the result lay.

Consider `Cc1c2c(c3cc(C)n([C@@H](CC(C)C)C(=O)O)c(=O)c3c1O)C[C@@H](C(C)(C)O)CO2`, for which the MIC was over 100 µM with Escherichia coli; over 100 µM with Staphylococcus aureus [1]; over 100 µM against Staphylococcus aureus [2]; over 20 µM in the assay on L5178Y; over 100 µM against Acinetobacter baumannii [3]; over 100 µM in the assay with Klebsiella pneumoniae. For the same compound, the MIC in the assay with Pseudomonas aeruginosa and in the assay with Acinetobacter baumannii [4] was over 100 µM throughout.
`CCC(C)[C@@H](C(=O)O)n1c(C)cc2c3c(c(C)c(O)c2c1=O)OC[C@H](C(C)(C)O)C3` (stereo partly specified): the MIC with Escherichia coli is over 100 µM; with Staphylococcus aureus [1], over 100 µM; against Staphylococcus aureus [2] it was over 100 µM; with L5178Y, over 20 µM; in the assay with Acinetobacter baumannii [3], over 100 µM; against Klebsiella pneumoniae, over 100 µM. Further, the MIC in the assay with Pseudomonas aeruginosa and in the assay on Acinetobacter baumannii [4] was over 100 µM in each case.
